In ChEMBL document CHEMBL1153735, “Synthesis and in vitro cytostatic activity of new beta-D-arabino furan[1',2':4,5]oxazolo- and arabino-pyrimidinone derivatives” (Eur J Med Chem, 2010):
Active and inactive are the calls of the source. The calls are words filed in the database; no cut-off is given here.

What was measured:
[1] = Cytotoxicity against human Molt4/C8 cells after 2 days; assay type: functional, cell-based; conditions: MOLT-4, 48 h
CCRF-CEM = assay: Cytotoxicity against human CEM cells after 2 days; assay type: functional, cell-based; conditions: for IC50: Homo sapiens, CCRF-CEM, 48 h
L1210 = assay: Cytotoxicity against mouse L1210 cells after 2 days; assay type: functional, cell-based; conditions: L1210, 48 h
Outline: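 L1210 cells at 300,000–500,000 cells/mL were added to an equal volume of diluted compound. After 2 days at 37 °C, cells were counted with a Coulter counter. IC50 is the concentration that inhibits proliferation by 50%.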

[2] = tested on: Vesicular stomatitis virus; assay: Antiviral activity against VSV infected in human HEL cells assessed as inhibition of virus induced cytopathic effect; assay type: functional, organism-based
[3] = tested on: Mammalian orthoreovirus 1; assay: Antiviral activity against Reovirus 1 infected in african green monkey Vero cells assessed as inhibition of virus induced cytopathic effect; assay type: functional, organism-based
Outline: (§1)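 Confluent monolayers in 96-well plates were infected with 100 CCID50 of virus, with 1 h adsorption before residual virus was removed. Cultures were then kept with test compound at 200, 40 or 8 μM. Cytopathic effect was scored once it was complete in untreated infected controls.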

Human respirovirus 3 = assay: Antiviral activity against Parainfluenza virus 3 infected in african green monkey Vero cells assessed as inhibition of virus induced cytopathic effect; assay type: functional, organism-based; outline: as §1
Punta Toro virus = assay: Antiviral activity against Punta Toro virus infected in african green monkey Vero cells assessed as inhibition of virus induced cytopathic effect; assay type: functional, organism-based; outline: as §1
Influenza B virus = assay: Antiviral activity against influenza B virus infected in MDCK cells assessed as inhibition of virus induced cytopathic effect; assay type: functional, organism-based
Influenza A virus [4] = assay: Antiviral activity against influenza A H3N2 virus infected in […] cells assessed as inhibition of virus induced cytopathic effect; assay type: functional, organism-based
Feline coronavirus = assay: Antiviral activity against Feline coronavirus infected in CRFK cells assessed as inhibition of virus induced cytopathic effect; assay type: functional, organism-based; outline: as §1
Human alphaherpesvirus 1 = assay: Antiviral activity against HSV1 KOS infected in human HEL cells assessed as inhibition of virus induced cytopathic effect; assay type: functional, organism-based; outline: as §1
Vaccinia virus = assay: Antiviral activity against Vaccinia virus infected in human HEL cells assessed as inhibition of virus induced cytopathic effect; assay type: functional, organism-based; conditions: Orthopoxvirus vaccinia
Sindbis virus = assay: Antiviral activity against Sindbis virus infected in african green monkey Vero cells assessed as inhibition of virus induced cytopathic effect; assay type: functional, organism-based; outline: as §1
Human alphaherpesvirus 2 = assay: Antiviral activity against HSV2 G infected in human HEL cells assessed as inhibition of virus induced cytopathic effect; assay type: functional, organism-based; conditions: strain G; outline: as §1
Influenza A virus [5] = assay: Antiviral activity against influenza A H1N1 virus infected in […] cells assessed as inhibition of virus induced cytopathic effect; assay type: functional, organism-based

Structure (SMILES)	IC50 [1] [µM]	IC50 (CCRF-CEM) [µM]	IC50 (L1210) [µM]	further results
CN(C)/C=N\C1=N[C@@H]2[C@H](O1)O[C@H](CO[Si](C)(C)C(C)(C)C)[C@H]2O[Si](C)(C)C(C)(C)C	226	215	254	–
CC(C)(C)[Si](C)(C)OC[C@H]1O[C@H]2Oc3nc4c(c(=O)n3[C@H]2[C@@H]1O[Si](C)(C)C(C)(C)C)CCCC4	129	126	201	Activity [2]: inactive; Activity [3]: inactive; Activity (Human respirovirus 3): inactive; Activity (Punta Toro virus): inactive; Activity (Influenza B virus): inactive; Activity (Influenza A virus [4]): inactive; Activity (Feline coronavirus): inactive; Activity (Human alphaherpesvirus 1): inactive; EC50 (CCRF-CEM; ccrf-cem): Not Active; EC50 (Vaccinia virus): 45 µM; Activity (Sindbis virus): inactive; Activity (Human alphaherpesvirus 2): inactive; Activity (Influenza A virus [5]): inactive
CN(C)/C=N\C1=N[C@@H]2[C@H](O1)O[C@H](CO)[C@H]2O	> 500	> 500	> 500	–
O=c1nc2n(c3c1CCCC3)[C@@H]1[C@H](O2)O[C@H](CO)[C@H]1O	> 500	> 500	> 500	–
CC(C)(C)[Si](C)(C)OC[C@H]1O[C@H]2Oc3nc(=O)c4c(n3[C@H]2[C@@H]1O[Si](C)(C)C(C)(C)C)CCCC4	185	212	229	–
CC(=O)c1c[nH]c(=O)n([C@@H]2O[C@H](CO)[C@@H](O)[C@@H]2O)c1=O	> 500	> 500	> 500	–
CC(=O)c1cnc2n(c1=O)[C@@H]1[C@H](O2)O[C@H](CO[Si](C)(C)C(C)(C)C)[C@H]1O[Si](C)(C)C(C)(C)C	7.9	7.5	6	–
O=c1c2c(nc3n1[C@@H]1[C@H](O3)O[C@H](CO)[C@H]1O)CCCC2	> 500	> 500	> 500	–
O=c1[nH]c(=O)n([C@@H]2O[C@H](CO)[C@@H](O)[C@@H]2O)c2c1CCCC2	> 500	> 500	> 500	–
CCOC(=O)c1c[nH]c(=O)n([C@@H]2O[C@H](CO)[C@@H](O)[C@@H]2O)c1=O	> 500	> 500	> 500	–
O=c1[nH]c2c(c(=O)n1[C@@H]1O[C@H](CO)[C@@H](O)[C@@H]1O)CCCC2	> 500	> 500	> 500	–
Nc1ccn([C@@H]2O[C@H](CO)[C@@H](O)[C@@H]2O)c(=O)n1 [CYTARABINE]	–	0.024	0.024	–
CC(=O)c1cnc2n(c1=O)[C@@H]1[C@H](O2)O[C@H](CO)[C@H]1O	380	254	312	–
C/C(N)=C1/C=NC(=O)N([C@@H]2O[C@H](CO[Si](C)(C)C(C)(C)C)[C@@H](O[Si](C)(C)C(C)(C)C)[C@@H]2O)C1=O	18	17	–	–
C/C(N)=C1/C=NC(=O)N([C@@H]2O[C@H](CO)[C@@H](O)[C@@H]2O)C1=O	299	217	211	–
CCOC(=O)c1cnc2n(c1=O)[C@@H]1[C@H](O2)O[C@H](CO)[C@H]1O	> 500	> 500	> 500	–
